Laboratory results as given in the RNAGym collection of RNA variant scans (doi:10.1126/science.aae0568).
Fewer inactive variants are shown than the library holds.

B1: tRNA (parent)
chain: GUUCCGUUGGCGUAAUGGUAACGCGUCUCCCUCCUAAGGAGAAGACUGCGGGUUCGAGUCCCGUACGGAACG

Variants of: B1
Test: yeast fitness relative to wild type (ratio to wild type); higher = fitter; tRNA-Arg(CCU), competitive growth, 37 C, YPD
How it was run: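 Start and end populations of a pooled competition were compared by 100-nucleotide paired-end sequencing of gene amplicons. The Saccharomyces cerevisiae strains carried tRNA-Arg(CCU) gene variants at the native genomic locus, synthesised with a 3% per-site mutation rate at 69 sites, and competed in YPD at 37°C for 24 hours in six parallel replicates. Darwinian fitness relative to wild type was based on the change in genotype frequencies. Genotypes required ≥ 100 starting reads, and estimates < 0.5 were set to 0.5.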

Variant	yeast fitness
G6C U53C C62U	0.589
U7A C11A C33U C55G G56A	0.838
U7A C11G C27U A37C G51C	≤ 0.5
U7A A21C A45G	0.571
G6C G18C A21G A40U C49U C61U A70G	0.564
U7A A36G	0.662
U7A A20G C22A A40G G41C	≤ 0.5
G6U G44C G56C	≤ 0.5
G6C U8C G48A	0.664
U7A A37C A43C A65G	≤ 0.5
U7A C29G C46G G58A	≤ 0.5
U7A A45G C61A A70G	≤ 0.5
G6C G25A A37U A42G	≤ 0.5
U7A A20C U59A A65C	0.662
G6C U13C C33U A42C C60U A69G	0.665
U7A A20G G23A A40G U47C A70C	≤ 0.5
G6C U32C	0.994
G6C U8C C49U	0.531
G6C U64G	0.63
G6C U64C	0.87
G6C G25A A37U	≤ 0.5

Variant	yeast fitness
G6U C11A U13A G52A C61U A69C	0.527
U7A C24U C33A G50A A65C	≤ 0.5
G6C U54G	0.587
G6C U54C	0.898
U7A A40U A43C	0.656
U7A	0.826
U7A C22G A57U	≤ 0.5
U7A C22G A57G	≤ 0.5
G6C G41C C49G U54C U59G G63A C66U	≤ 0.5
U7A A14G A21C U47A G48A	≤ 0.5
U7A A21U A42G C55U A70C	≤ 0.5
U7A A20U G52A	≤ 0.5
G6C G41A A45U	≤ 0.5
G6C U7C G9C C49U	≤ 0.5
U7A A15C A57G	≤ 0.5
U7A A21C U32C	≤ 0.5
U7A C27A G50C C60U A70C	≤ 0.5
G6C U8C C11U G39C C55A	≤ 0.5
U7A C31G	0.78
G6C G51A A70G	≤ 0.5
U7A C27U A69U	0.691

Variant	yeast fitness
U7A A20U G23C U26A C33A A57U	≤ 0.5
G6C G25C C29G G52A A69U	0.527
G6C G51C	0.596
G6C U47A G51C A65G	0.644
U7A C33A C46U G63U	0.574
U7A A36U A45G U47A G68A	≤ 0.5
U7A A40U C55G G63C	≤ 0.5
G6C G18A	0.729
G6C G50C U53C C55U	≤ 0.5
G6C U8C A43U U59C	≤ 0.5
G6C G18A G51C A65C	≤ 0.5
G6C U16G C62U	0.532
U7A C24U U54C A69U	≤ 0.5
U7A C29G A36G	≤ 0.5
U7A C29G G67U	≤ 0.5
G6C U7G C24U C27A C60U	≤ 0.5
U7A C30U C66U	≤ 0.5
U7A A36U C55U A65U	0.555
G6C G41A A45C A57C	≤ 0.5
G6C G17C C27U A40U C60U	≤ 0.5
U7A A42G C46A C55G	≤ 0.5

Variant	yeast fitness
U7A A40U C61G G67U	≤ 0.5
U7A A21U G41A	0.619
G6C U16A C30A A69U	≤ 0.5
U7A A20G C31U A57C A65U	≤ 0.5
U7A A15C C55G	≤ 0.5
U7A A15U U53C	≤ 0.5
G6C G63C	0.689
G6C G63A	0.911
G6C G48A	1.01
U7A C11A A21C C29U C49U G56A	≤ 0.5
G6C G51C A65C	0.579
G6C G38C G68A A70U	≤ 0.5
U7A A14C G25A C30G C61U	≤ 0.5
U7A C22U U54C C66U G68C A69U	0.567
U7A C30U	0.614
U7A A57G	0.759
U7A A57C	0.54
U7A A45C C66U	0.535
U7A C27A A65U	0.603
U7A A45U	0.672
